In data set [1] the test system is Plasmodium falciparum. Kind of data set: Resistance index, ratio of IC50 for Plasmodium falciparum C235 to IC50 for Plasmodium falciparum D6. The data set is classed as functional.
Data set [2] in a line: Selectivity index, ratio of IC90 for […] cells to IC90 for Plasmodium falciparum W2. The data set is classed as toxicity, cell-based.
The test system of data set [3] is Plasmodium falciparum. Put plainly: Antimalarial activity against Plasmodium falciparum C235. The data set is classed as functional, organism-based.
The subject of data set [4] is Plasmodium falciparum. Put plainly: Antimalarial activity against Plasmodium falciparum D6. The data set is classed as functional, organism-based.
Another data set deals with Vero. Put plainly: Cytotoxicity against african green monkey Vero 76 cells at 20 uM. The data set is classed as cell-based. To be noted: chlorocebus sabaeus.
Data set [5] is described as follows: Selectivity index, ratio of IC50 for […] cells to IC50 for Plasmodium falciparum D6. The data set is classed as toxicity, cell-based. The following applies: read-out: Ratio IC50.
A short description of data set [6]: Selectivity index, ratio of IC50 for […] cells to IC50 for Plasmodium falciparum C235. The data set is classed as toxicity, cell-based. The following applies: read-out: Ratio IC50.
Data set [7] has as its system Ebolavirus. Put plainly: Antiviral activity against Zaire ebolavirus expressing enhanced GFP in Vero 76 cells at 20 uM after 48 hrs by standard Plaque assay. The data set is classed as functional. The following applies: Orthoebolavirus.
A further data set relates to Liver. Put plainly: Half life in mouse liver microsomes. The data set is classed as ADME, Microsome. The essentials: (§1)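 Compound at 10 μM was incubated with mouse or human liver microsomes (1 mg/mL protein) in 0.1 M sodium phosphate pH 7.4 with an NADPH-regenerating system at 37°C, started by G6PD. Samples were quenched with cold acetonitrile at 0, 10, 30 and 60 min and analysed by LC-MS/MS. Half-life = 0.693/k.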

Data set [8] is described as follows: Selectivity index, ratio of IC50 for […] cells to IC50 for Plasmodium falciparum W2. The data set is classed as toxicity, cell-based. The following applies: read-out: Ratio IC50.
For another data set, the system named is RAW264.7. Kind of data set: Cytotoxicity against rat RAW264.7 cells by MTT assay. The data set is classed as cell-based. The essentials:
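RAW 264.7 cells were seeded at 2.5×10^4 per well about 12 h before dosing. They were exposed to 0.29–48 μg/ml compound for 48 h at 37°C, 5% CO2. Viability was read by MTT reduction, with a DMSO control. Runs were in duplicate, and IC50 came from sigmoidal variable-slope dose-response fits.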
In general terms: Tetrazolium assays rely on reduction of a dye to a coloured formazan, in cell work by metabolically active cells.

Data set [9] is described as follows: Selectivity index, ratio of IC90 for […] cells to IC90 for Plasmodium falciparum D6. The data set is classed as toxicity, cell-based.
A short description of data set [10]: Selectivity index, ratio of IC90 for […] cells to IC90 for Plasmodium falciparum C235. The data set is classed as toxicity, cell-based.
The subject of the next data set is Mus musculus. Put plainly: Toxicity against ICR mouse at 160 mg/kg, po for 3 consecutive days measured. The data set is classed as organism-based. Details: dose 160 mg/kg, route oral. The following applies: in vivo. The essentials:
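P. berghei (P-line)-infected outbred ICR mice were given compound orally in 0.5% hydroxyethylcellulose/0.1% Tween 80 daily for 3 days. Toxicity was judged from overt physical or behavioural changes, checked twice daily, plus gross necropsy of all mice.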

The test system of the next data set is Plasmodium berghei. Kind of data set: Antiplasmodial activity against Plasmodium berghei str. ANKA infected in ICR mouse assessed as protection against infection. The data set is classed as functional, organism-based. The essentials:
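ICR mice were dosed orally once daily on days -1, 0 (1–3 h before inoculation) and +1, with compound in 0.5% hydroxyethylcellulose/0.1% Tween 80. On day 0 they received 1.0×10^5 P. berghei ANKA sporozoites IV, taken from Anopheles dirus salivary glands. Giemsa thick/thin tail smears were read on days 4–31. Protection meant no parasitemia within 10 days and negative smears through day 31.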

The target of data set [11] is Botulinum neurotoxin type A (Clostridium botulinum) (UniProt P0DPI0). Kind of data set: Inhibition of clostridium botulinum Botulinum neurotoxin type A light chain at 20 uM. The essentials:
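Recombinant BoNT/A LC and peptide substrate were incubated in 40 mM HEPES–0.05% Tween pH 7.3 with 0.5 mg/ml BSA and 50 μM excess ZnCl2 at 37°C, with compound at 20 μM. Reactions were quenched with TFA, and substrate hydrolysis was quantified by reverse-phase HPLC peak areas. Percent inhibition was measured in duplicate.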

For the next data set, the system named is Liver microsomes. Kind of data set: Half life in human liver microsomes. The data set is classed as ADME, Microsome. In short, it runs like this:
as §1
In general terms: Liver microsomes are a subcellular fraction often used to study metabolism.

The test system of data set [12] is Plasmodium falciparum. Put plainly: Resistance index, ratio of IC50 for Plasmodium falciparum W2 to IC50 for Plasmodium falciparum D6. The data set is classed as functional. In short, it runs like this: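 P. falciparum clones D6 (CQ/MFQ-susceptible, Sierra I/UNC), W2 (CQ-resistant, MFQ-susceptible, Indochina I) and TM91C235 (CQ- and MFQ-resistant, South-East Asian) were tested in a modified Desjardins in vitro susceptibility screen, giving IC50 and IC90. Resistance index is IC50 of the resistant strain divided by IC50 against D6 (W2/D6, C235/D6).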

In data set [13] the test system is Ebolavirus. Kind of data set: Antiviral activity against Zaire ebolavirus expressing enhanced GFP in Vero 76 cells after 48 hrs by standard Plaque assay. The data set is classed as functional, cell-based. The following applies: Orthoebolavirus.
Data set [14] relates to Plasmodium falciparum. Kind of data set: Antimalarial activity against Plasmodium falciparum W2. The data set is classed as functional, organism-based.

The source made the active and inactive calls. The calls are words filed in the database; no cut-off is given here. Some results are limits rather than exact numbers.

Botulinum neurotoxin type A (Clostridium botulinum), sequence (P0DPI0 2-448 limits assumed): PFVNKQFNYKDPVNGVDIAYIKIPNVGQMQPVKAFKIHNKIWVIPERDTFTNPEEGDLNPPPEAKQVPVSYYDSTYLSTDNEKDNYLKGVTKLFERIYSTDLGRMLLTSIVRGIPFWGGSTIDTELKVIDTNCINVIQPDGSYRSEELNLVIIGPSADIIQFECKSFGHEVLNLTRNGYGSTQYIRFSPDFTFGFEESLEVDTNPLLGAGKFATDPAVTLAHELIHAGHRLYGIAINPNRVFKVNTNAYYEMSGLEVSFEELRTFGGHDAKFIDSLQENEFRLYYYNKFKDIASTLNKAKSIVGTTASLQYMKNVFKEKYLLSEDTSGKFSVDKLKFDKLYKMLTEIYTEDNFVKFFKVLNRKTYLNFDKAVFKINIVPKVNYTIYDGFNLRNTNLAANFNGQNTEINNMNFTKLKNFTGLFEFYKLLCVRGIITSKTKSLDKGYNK

Regarding `CCN(CC)CCNc1cc(C)nc2c1ccc1c2ccc2c(NCCN(CC)CC)cc(C)nc21.Cl`, the “Ratio IC50” value was determined as 0.55 in the data set with Plasmodium falciparum [1] and 0.57 in the data set with Plasmodium falciparum [12]. Besides, the selectivity ratio was 1060 in data set [2]; 1560 in data set [5]; 282 in [6]; 2690 in data set [8]; 1190 in data set [9]; 2830 in [10]. In addition, the IC50 (as a rule, the concentration needed to halve the response being measured) came out at 3.32 nM with Plasmodium falciparum [3]; 6.01 nM in the data set with Plasmodium falciparum [4]; 9350 nM in the data set on RAW264.7 (Mus musculus, RAW264.7); 5000 nM with Ebolavirus [13]. Also, the IC90 – broadly, the point of the concentration-response curve where the effect stands at 90% – with Plasmodium falciparum [3] was 3.79 nM; with Plasmodium falciparum [4], 9.01 nM; in the data set with RAW264.7 (rat, raw264.7), 10700 nM; in the data set with Plasmodium falciparum [14], 10.1 nM. Further, the Activity is listed as under 20% in the data set on Vero and “Non-toxic” with Mus musculus. Further, the inhibition (usually how much of the control response was suppressed) at 20 µM in the data set with Ebolavirus [7] stood at 97%. Besides, the t1/2 in the data set with Liver and in the data set on Liver microsomes was over 1 h in each case. The outcome with Plasmodium berghei was inactive. For the same compound, in data set [11], the inhibition was 55.4%.

These data come from ChEMBL document CHEMBL1773055, “A chemotype that inhibits three unrelated pathogenic targets: the botulinum neurotoxin serotype A light chain, P. falciparum malaria, and the Ebola filovirus” (J Med Chem, 2011).
